Laboratory results reported in ChEMBL document CHEMBL4020818, “Novel Sigma Receptor Ligand-Nitric Oxide Photodonors: Molecular Hybrids for Double-Targeted Antiproliferative Effect” (J Med Chem, 2017).
Activity calls are given as the source filed them.

Experiments:
[1] = Selectivity ratio of Ki for sigma 1 receptor in guinea pig brain membranes to Ki for sigma 2 receptor (unknown origin); format: cell membranes
[2] = Stability of the compound in water/methanol (1:1) mixture assessed as nitric oxide release under light irradiation by amperometric detection method; format: physicochemical; conditions: buffer
[3] = Solubility of the compound in water/methanol (1:1) mixture; format: physicochemical; conditions: buffer
[4] = target: Sigma non-opioid intracellular receptor 1 (Cavia porcellus, UniProt Q60492); test: Displacement of [3H]-(+)-pentazocine from sigma 1 receptor in guinea pig brain membranes after 150 mins by liquid scintillation counting method; format: cell membranes, Membrane
In short: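 Separated by filtration on PEI-presoaked GF/B filters, washed with ice-cold buffer, counted by liquid scintillation.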

[5] = target: Sigma intracellular receptor 2 (Homo sapiens, UniProt Q5BJF2); test: Displacement of [3H]-DTG from sigma 2 receptor (unknown origin) after 120 mins by liquid scintillation counting method
[6] = Dark toxicity in human A2058 cells assessed as decrease in cell viability after 24 hrs by MTT assay; format: cell-based
In short: (§1)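 Cells seeded at 10 × 10^3 per well, grown 24 h, then exposed in the dark for 24 h at 37 °C to compound (DMSO stock diluted in medium), top concentration 100 µM. MTT 0.5% added for 4 h, formazan dissolved in DMSO, read at 550 nm. Viability is expressed relative to untreated controls. EC50 comes from a variable-slope sigmoidal fit; quadruplicate wells, mean ± SEM.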

[7] = Dark toxicity in human MCF7 cells assessed as decrease in cell viability after 24 hrs by MTT assay; format: cell-based; in short: as §1
[8] = Dark toxicity in human NCTC-2544 cells assessed as decrease in cell viability after 24 hrs by MTT assay; format: cell-based; in short: as §1
[9] = Stability in human MCF7 cells assessed as nitric oxide release under light irradiation at 50 uM preincubated for 24 hrs followed by light irradiation for 15 mins by Griess assay; format: ADME, cell-based; conditions: mcf7, 0.25 h
In short: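 After 50 µM compound treatment and irradiation (or dark control), cells were pelleted and lysed in hypotonic solution. Supernatant mixed 1:1 with Griess reagent, 30 min at 37 °C in the dark, absorbance read at 545 nm. Normalised to protein content; total nitrite quantified against a sodium nitrite standard.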

NCTC-2544 [10] = test: Phototoxicity in human NCTC-2544 cells assessed as decrease in cell viability at 10 to 50 uM preincubated for 24 hrs followed by light irradiation for 15 mins by MTT assay; format: cell-based; conditions: nctc-2544, 0.25 h
In short: (§2)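 Cells preincubated 24 h with graded compound concentrations, medium then replaced with phenol red-free medium. Irradiated 15 min with a 150 W Xe lamp through a 390 nm cutoff filter; untreated cells also irradiated. Viability by MTT (0.5%, 4 h, DMSO, 550 nm) as percent of untreated controls; quadruplicate wells, mean ± SD.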

MCF7 = test: Phototoxicity in human MCF7 cells assessed as decrease in cell viability at 10 to 50 uM preincubated for 24 hrs followed by light irradiation for 15 mins by MTT assay; format: functional, cell-based; in short: as §2
A2058 [11] = test: Phototoxicity in human A2058 cells assessed as decrease in cell viability at 50 uM preincubated for 24 hrs followed by light irradiation for 15 mins by MTT assay; format: functional, cell-based
In short: (§3)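 Cells seeded at 10 × 10^3 per well and grown 24 h. Compound from DMSO stock, diluted in medium, incubated 24 h at 37 °C. Medium then swapped for phenol red-free medium and cells irradiated 15 min (150 W Xe lamp, 390 nm cutoff). MTT (0.5%) for 4 h, formazan in DMSO, OD 550 nm; viability as % of untreated controls. Quadruplicate wells, ≥2 repeats.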

[12] = Stability in human MCF7 cells assessed as nitric oxide release under light irradiation at 50 uM preincubated for 24 hrs followed by light irradiation for 15 mins by DCF-DA dye-based fluorescence microscopic method; format: ADME, cell-based; conditions: mcf7, 0.25 h
In short: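 Cells plated on glass coverslips at 50,000, attached overnight, serum-starved 24 h, then treated with compound for 24 h. Loaded with 10 µM DCF-DA for 1 h, washed in PBS, irradiated in phenol red-free medium (Xe lamp, 390 nm cutoff, 15 min). Fixed in 4% PFA and imaged by fluorescence microscopy at 10x and 40x, dark versus light.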

NCTC-2544 [13] = test: Dark toxicity in human NCTC-2544 cells assessed as decrease in cell viability at 10 to 50 uM after 24 hrs by MTT assay; format: cell-based; conditions: nctc-2544, 24 h
In short: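 Dark arm of the light experiments. Cells were seeded at 10 × 10^3 per well, precultured 24 h, then incubated 24 h at 37 °C with graded compound concentrations without irradiation. Viability was read by MTT (0.5%, 4 h, DMSO, 550 nm) as percent of untreated controls; quadruplicate wells, mean ± SD.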

[14] = Stability of the compound in water/methanol (1:1) mixture assessed as nitric oxide release under dark condition at 50 uM by amperometric detection method; format: physicochemical; conditions: buffer
[15] = Stability of the compound in water/methanol (1:1) mixture assessed as nitric oxide release under light irradiation at 50 uM by amperometric detection method; format: physicochemical; conditions: buffer
A2058 [16] = test: Phototoxicity in human A2058 cells assessed as decrease in cell viability at 10 to 25 uM preincubated for 24 hrs followed by light irradiation for 15 mins by MTT assay; format: functional, cell-based; in short: as §3

Chain of Sigma intracellular receptor 2 (Q5BJF2 whole entry): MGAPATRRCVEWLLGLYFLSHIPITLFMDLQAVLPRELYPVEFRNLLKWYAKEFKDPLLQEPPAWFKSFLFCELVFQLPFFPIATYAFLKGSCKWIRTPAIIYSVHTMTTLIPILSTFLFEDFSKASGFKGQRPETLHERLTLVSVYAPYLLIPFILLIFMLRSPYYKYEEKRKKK
Chain of Sigma non-opioid intracellular receptor 1 (Q60492 whole entry): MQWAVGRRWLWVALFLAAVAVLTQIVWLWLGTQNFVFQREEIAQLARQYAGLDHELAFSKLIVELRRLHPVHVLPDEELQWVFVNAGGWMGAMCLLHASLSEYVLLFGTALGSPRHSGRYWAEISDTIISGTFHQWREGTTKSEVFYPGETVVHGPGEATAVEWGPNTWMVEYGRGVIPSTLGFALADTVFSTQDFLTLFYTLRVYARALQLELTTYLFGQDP

O=[N+]([O-])c1ccc(NCCCN2CCC(Cc3ccccc3)CC2)cc1C(F)(F)F
Ratio Ki [1]: 1.87
Stability [2]: Unstable
solubility [3]: Soluble
Ki [4]: 0.0416 µM
Ki [5]: 0.0223 µM

COc1cc2c(cc1OC)CN(CCCNc1ccc([N+](=O)[O-])c(C(F)(F)F)c1)CC2
Ratio Ki [1]: 13.1
Stability [2]: Unstable
solubility [3]: Soluble
Ki [4]: 0.212 µM
Ki [5]: 0.0162 µM

COc1cccc2c1C(=O)c1c(O)c3c(c(O)c1C2=O)C[C@@](O)(C(=O)CO)C[C@@H]3O[C@H]1C[C@H](N)[C@H](O)[C@H](C)O1 [DOXORUBICIN]
EC50 at 24 h ([6]; read-out: EC50): 6.5 µM
EC50 at 24 h ([6]; read-out: pEC50 (converted)): 6.46 µM
EC50 at 24 h ([7]; read-out: EC50): 15.3 µM
EC50 at 24 h ([7]; read-out: pEC50 (converted)): 15.5 µM
EC50 at 24 h ([8]; read-out: EC50): 32.5 µM
EC50 at 24 h ([8]; read-out: pEC50 (converted)): 32.4 µM

COc1cc2c(cc1OC)CN(CCCCCNc1ccc([N+](=O)[O-])c(C(F)(F)F)c1)CC2
EC50 at 24 h ([6]; read-out: EC50): > 100 µM
EC50 at 24 h ([6]; read-out: pEC50 (converted)): > 100 µM
Ratio Ki [1]: 1.55
Stability [9]: Unstable
Activity (NCTC-2544 [10]): Non-Toxic
solubility [3]: Soluble
Ki [4]: 0.0394 µM
EC50 at 24 h ([7]; read-out: EC50): > 100 µM
EC50 at 24 h ([7]; read-out: pEC50 (converted)): > 100 µM
Activity (MCF7): Active
EC50 at 24 h ([8]; read-out: EC50): > 100 µM
EC50 at 24 h ([8]; read-out: pEC50 (converted)): > 100 µM
Activity (A2058 [11]): Active
Stability [12]: Unstable
Activity (NCTC-2544 [13]): Non-Toxic
Stability [14]: Stable
Stability [15]: Unstable
Activity (A2058 [16]): inactive
Ki [5]: 0.0255 µM
